# Only some compounds are listed: those with a hit (about 4.4% of all), similar ones and a draw of the others.
# TbMetRS inhib = Trypanosoma brucei MetRS inhibition. purified T. brucei MetRS, ATP depletion, Kinase-Glo luminescence. inhibition, % at 11.9 µM. 360,000 compounds, 0.4% hits. AID 624268;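 active = inhibition above a per-plate cutoff of the control wells' mean inhibition plus 3 SD, cut at about 5.5% in these data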;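 note: 0% = DMSO wells median and 100% = median of wells with control inhibitor compound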
#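 Measured by: Kinase-Glo luciferase luminescence reporting remaining unconsumed ATP. Material: purified T. brucei MetRS enzyme. Doses: 11.9 µM compound single dose, 0.9% DMSO. Medium: HEPES buffer containing pyrophosphatase, BSA, spermine, DTT. Times: 15 min preincubation, 2 h reaction, all 25 °C. Reagent: methionine, ATP and bulk E. coli tRNA.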
# m5-HT2A agonist = mouse HTR2A agonism via beta-arrestin recruitment; P35363; CHO-K1 mHTR2A beta-arrestin complementation, luminescence; percent of 30 µM serotonin response; activation, % at 7.6 µM; 360,000 compounds, 0.66% hits; AID 624169;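 active = activation above a run cutoff, the mean activation of all tested compounds plus 3 SD, cut at about 14% in these data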;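 note: 0% = plate median of compound wells and 100% = 30 µM serotonin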
# Target sequence (P35363 whole entry, looked up): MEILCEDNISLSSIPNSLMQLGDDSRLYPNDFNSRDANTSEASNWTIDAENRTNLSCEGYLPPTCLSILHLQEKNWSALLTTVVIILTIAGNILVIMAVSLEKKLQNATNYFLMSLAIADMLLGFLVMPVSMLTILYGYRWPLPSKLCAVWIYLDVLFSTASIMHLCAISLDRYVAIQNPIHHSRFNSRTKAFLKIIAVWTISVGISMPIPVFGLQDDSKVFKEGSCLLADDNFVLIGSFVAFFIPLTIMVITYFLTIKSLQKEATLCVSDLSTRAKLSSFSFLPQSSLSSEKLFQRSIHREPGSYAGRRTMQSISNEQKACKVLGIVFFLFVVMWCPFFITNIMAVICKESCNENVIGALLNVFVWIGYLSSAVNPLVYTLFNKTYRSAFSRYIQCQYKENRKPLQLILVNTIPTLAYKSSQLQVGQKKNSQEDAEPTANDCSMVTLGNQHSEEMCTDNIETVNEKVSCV
# AI-2 QS modul = Vibrio harveyi AI-2 quorum sensing modulation; AID 2094; activity change, % at 7.5 µM; 300,000 compounds, 0.4% hits; Vibrio harveyi JMH597 AI-2 luminescence/OD600 ratio, 9 h; hits give low values; strain lacks LuxN and CqsS sensors; 0 = neutral-control median; in the data active = activity change below about -75%, passing the limit was not always enough; inconclusive = no clear call, values can overlap the other calls;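 note: luminescence divided by OD600 gain over 9 h not by final OD600 alone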
# AHR activator = activators of human aryl hydrocarbon receptor; AHR-responsive luciferase reporter cells, luminescence; 320,000 compounds, 2.5% hits; activation, % at 5 µM; AID 2796; in the data active = activation above about 47%;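 note: 0% = vehicle wells and 100% = reference agonist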
# MsrA inhibitor = inhibits bovine methionine sulfoxide reductase A; purified bovine MsrA, absorbance read-out; inhibition, % at 15.5 µM; 360,000 compounds, 0.75% hits; AID 651718; in the data active = inhibition above about 4.5%;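 note: 0% = vehicle wells with enzyme and 100% = reference inhibitor wells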
# MsrA act = activates bovine MsrA enzyme | purified bovine MsrA, absorbance read-out | activation, % at 10.6 µM | 360,000 compounds, 0.3% hits | AID 602163; in the data active = activation above about 7.5%;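 note: 0% = vehicle and 100% = reference activator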
# An asterisk follows results filed as active; u = inconclusive; x = no result given.
SMILES,TbMetRS inhib,m5-HT2A agonist,AI-2 QS modul,AHR activator,MsrA inhibitor,MsrA act
O=[N+]([O-])c1ccc(NCc2ccccc2)c2nonc12,x,x,0,2,3,x
CCCCn1c(=O)c(C(=O)Nc2ccccc2N)c(O)c2ccccc21,1,4,8,48*,1,-1
CN(C)[C@@H]1C(=O)C(C(N)=O)=C(O)[C@@]2(O)C(=O)C3=C(O)c4c(O)cccc4[C@@](C)(O)C3[C@H](O)C12 (some centres undefined),0,1,-82*,-1,1,-6
CCOC(=O)c1c(C)n(Cc2ccc(F)cc2)c2ccc(O)cc12,0,3,-13,5,1,-4
O=[N+]([O-])c1cccnc1N1CCCNCC1,0,32*,3,0,0,0
NC(Cc1ccc(O)cc1)C(=O)NN=Cc1ccc(N(CCCl)CCCl)cc1 (centres undefined),0,-9,x,x,7.7*,-6
COc1ccccc1-n1c(/C=C/c2ccc(O)cc2)nc2ccccc2c1=O,-1,-12,-5,5,4.6*,-2
COc1ccc(-n2c(C)nc3cc(C(=O)N4CCC5(CC4)OCCO5)ccc32)cc1,-1,4,23,1,0,-8
O=C(NCCN1CCC2(CC1)C(=O)NCN2c1ccccc1)c1ccc(F)c(F)c1,x,x,x,x,1,x
c1ccc(CCN2CCC3CCNC3C2)cc1 (centres undefined),x,x,x,x,0,x
N#CSCC(=O)N1c2ccccc2CCc2ccccc21,-1,2,-76*,-2,0,-9
CC(N)Cc1c[nH]c2c1ccc1ccccc12 (centres undefined),-1,-9,9,49*,-1,-7
Cc1ccccc1-n1c(O)c(C=Nc2ccc(N(C)C)cc2)c(=O)[nH]c1=O,0,4,-16,61*,2,-6
CC[C@@H]1C[C@H]2CC[C@H](O2)[C@H](C)C(=O)O[C@@H](C)C[C@@H]2CC[C@@H](O2)[C@@H](C)C(=O)O[C@H](C)C[C@H]2CC[C@H](O2)[C@H](C)C(=O)O[C@@H](C)C[C@@H]2CC[C@@H](O2)[C@@H](C)C(=O)O1,x,x,x,x,0,x
Cc1cc(N2CCNC[C@H]2C)ccc1N1CCN[C@@H](C)C1,x,x,x,x,0,x
O=C1NC(=S)NC(=O)C1=Cc1ccc(Br)s1,0,3,-87*,1,0,1
O=c1[nH]c(O)c(C=Nc2ccc(F)c(Cl)c2)c(=O)[nH]1,0,-1,38,0,2,-4
O=[N+]([O-])c1ccc(N2CCNCC2)cc1N1CCCCC1,0,8,29,8,1,-10
CN1C(=O)/C(=C\c2ccc(Br)s2)C(=O)NC1=S,0,-10,u,-1,0,-2
CCn1cc(C(=O)c2cccs2)c2ccccc21,-1,-2,36,49*,2,-6
CN1CCc2cc3c(c4c2C1Cc1ccccc1-4)OCO3 (centres undefined),1,-1,8,9,1,48*
Cc1cc(N2CCNC[C@@H]2C)ccc1N1CCN[C@H](C)C1,x,x,x,x,0,x
O=c1[nH]c(=S)n(Cc2ccc(F)cc2)c(O)c1C=NCCCn1ccnc1,0,-3,0,10,4.5*,-5
CCN(CC)c1ccc(/C=C2/C(=O)NC(=O)N(CC3CCCO3)C2=O)cc1 (centres undefined),0,-3,25,8,5.2*,-7
O=c1[nH]c(=S)[nH]c(O)c1N=Nc1ccc2c(c1)OCCO2,-1,-4,17,16,2,-2
SMILES,TbMetRS inhib,m5-HT2A agonist,AI-2 QS modul,AHR activator,MsrA inhibitor,MsrA act
O=C(NCCN1CCC2(CC1)C(=O)NCN2c1ccccc1)c1cccc2c1-c1ccccc1C2=O,x,x,x,x,0,x
O=c1[nH]c(=S)n(C2CC2)c(O)c1/C=N/Nc1ccccc1,0,2,28,21,2,-4
O=C(NCCN1CCC2(CC1)C(=O)NCN2c1ccccc1)c1cccc(F)c1,x,x,x,x,-1,x
Cc1cc(C=C2C(=O)NC(=S)NC2=O)c(C)n1-c1ccc2c(c1)OCO2,0,16*,15,11,-1,-3
c1ccc2c(c1)[nH]c1cnccc12,-1,0,13,15,0,-8
O=c1[nH]c(=S)n(C2CC2)c(O)c1/C=N/Nc1cccc2ccccc12,1,-2,16,76*,1,-3
CN(C)C1C(=O)C(C(N)=O)=C(O)C2(O)C(=O)C3=C(O)c4c(O)cccc4C(C)(O)C3CC12 (centres undefined),0,-1,-37,-4,x,0
COc1cccc(C(=O)NCCN2CCC3(CC2)C(=O)NCN3c2ccccc2)c1,x,x,x,x,1,x
O=[N+]([O-])c1ccc(NCc2ccc(Cl)cc2)c2ccncc12,-1,-4,-3,65*,0,-1
c1ccc(Cc2cnc(N3CCNCC3)nc2)cc1,x,x,x,x,1,x
Cc1c2ccncc2c(C)c2c1[nH]c1ccccc12,-1,0,4,67*,x,-4
OC1CN2CCC(O)C2C(O)C1O (centres undefined),x,x,x,x,0,x
C=CCCC[C@@H]1OC(=O)CNC(=O)C([C@@H](C)CC)NC(=O)[C@@H]2CCCN2C(=O)C([C@@H](C)CC)OC(=O)[C@H](Cc2ccccc2)N(C)C(=O)[C@H](C(C)C)NC(=O)C1(C)C (some centres undefined),-1,0,x,x,0,-6
CCOC(=O)c1c(C)n(Cc2ccco2)c2ccc(O)cc12,0,-3,14,47*,0,-4
CCC(N)Cc1c[nH]c2ccccc12 (centres undefined),0,-2,-1,x,0,3
Cc1nc2cc(C(=O)N3CCC4(CC3)OCCO4)ccc2n1-c1ccc(Br)cc1,-1,0,27,56*,1,-1
O=C(O)c1ccc(N=Cc2c(O)[nH]c(=O)[nH]c2=O)cc1,-1,1,5,-1,4.6*,-3
N#Cc1ccc(NC(=S)N2Cc3cc(Br)ccc3-n3nncc3C2)cc1,x,x,x,x,0,x
O=C(O)c1cc(S(=O)(=O)N2CC3CC(C2)c2cccc(=O)n2C3)ccc1F (centres undefined),x,x,x,x,0,x
O=c1[nH]c(=S)[nH]c(O)c1N=Nc1ccc2c(c1)OCO2,0,-1,212,75*,0,-2
O=c1c2cc(Br)ccc2[nH]c(=S)n1-c1ccccc1,0,1,21,50*,0,-3
O=C1NC(c2cccnc2)Nc2sc3c(c21)CCCC3 (centres undefined),0,-4,24,56*,0,0
CC[C@H](C)C1OC(=O)[C@@H](C)[C@@H](CC)NC(=O)[C@H](C)N(C)C(=O)C(C)(C)C(=O)C(C)NC(=O)[C@H](Cc2ccc(OC)cc2)N(C)C(=O)[C@H](C(C)C)N(C)C(=O)CNC(=O)[C@H](CC(C)C)N(C)C(=O)CNC1=O (some centres undefined),0,21*,x,x,x,3

# Source: PubChem
